We go through 20 compounds from ChEMBL document CHEMBL1139010, “Synthesis and SAR studies of 2-oxoquinoline derivatives as CB2 receptor inverse agonists” (J Med Chem, 2006).

Assay [1] deals with Cannabinoid receptor 1 (Rattus norvegicus) (UniProt P20272). The assay can be described thus: […] activity at HU210-induced CB1 receptor in rat cerebellar membrane at 1 uM. It counts as functional, cell membranes. Particulars: Cerebellum. Summed up:
(§1)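 [³⁵S]GTPγS binding in rat cerebellar membranes, measuring block of the CB1 response to 10 nM HU-210 by ligand at 1 µM and 10 µM. Ligand alone was also tested at 10 µM for agonism. Values are means of at least three independent experiments run in duplicate, with SEM as the variability.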

The target is the same in assay [2]. The assay can be described thus: […] activity at HU210-induced CB1 receptor in rat cerebellar membrane at 10 uM. It counts as functional, cell membranes. Particulars: Cerebellum. Summed up: as §1
Assay [3] has as its target T1, Cannabinoid receptor 2 (Homo sapiens, UniProt P34972). The assay can be described thus: Inhibition of [35S]GTP-gamma-S binding to human CB2 receptor expressed in CHO cells relative to SR-144528. It counts as functional, cell-based. Summed up:
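Membranes from CHO cells stably expressing hCB2 (Bmax 20.4 pmol/mg; cultured with 100 µg/mL G-418). Each incubation held 5 µg protein in 55 mM Tris-HCl pH 7.4 with 1.1 mM EDTA, 100 mM NaCl, 5 mM MgCl₂, 0.5% BSA, 11 µM GDP and about 150 pM [³⁵S]GTPγS. Ligands were added in 1% ethanol or 0.5% DMSO (final). Inhibition of basal binding was expressed against 1 µM SR144528 (Imax). At least three experiments were run in duplicate, reported as mean and SEM.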
For orientation: GTPγS resists hydrolysis and so accumulates on activated G proteins.

Assay [4] deals with T1, Cannabinoid receptor 2. The assay can be described thus: Inhibition of [35S]GTP-gamma-S binding to human CB2 receptor expressed in CHO cells. It counts as functional, cell-based.

In general, pIC50 refers to the IC50 on a negative log10 scale, so that one unit is a factor of ten.

Structures are written as SMILES. pIC50: −log10 of the molar value.

Sequence of Cannabinoid receptor 1 (Rattus norvegicus) (P20272 whole entry): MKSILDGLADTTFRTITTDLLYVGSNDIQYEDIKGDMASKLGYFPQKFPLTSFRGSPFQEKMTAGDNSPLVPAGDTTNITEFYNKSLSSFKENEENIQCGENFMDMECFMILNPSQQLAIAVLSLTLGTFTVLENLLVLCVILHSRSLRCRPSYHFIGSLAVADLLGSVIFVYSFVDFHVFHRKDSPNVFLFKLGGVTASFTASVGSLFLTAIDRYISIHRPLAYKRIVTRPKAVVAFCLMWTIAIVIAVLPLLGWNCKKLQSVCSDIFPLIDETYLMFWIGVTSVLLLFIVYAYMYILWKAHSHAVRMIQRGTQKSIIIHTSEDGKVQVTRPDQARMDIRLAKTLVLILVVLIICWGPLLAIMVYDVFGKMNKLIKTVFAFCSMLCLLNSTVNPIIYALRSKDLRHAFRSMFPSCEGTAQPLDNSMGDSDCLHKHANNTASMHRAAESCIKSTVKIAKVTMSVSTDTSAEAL
T1 sequence (P34972 whole entry): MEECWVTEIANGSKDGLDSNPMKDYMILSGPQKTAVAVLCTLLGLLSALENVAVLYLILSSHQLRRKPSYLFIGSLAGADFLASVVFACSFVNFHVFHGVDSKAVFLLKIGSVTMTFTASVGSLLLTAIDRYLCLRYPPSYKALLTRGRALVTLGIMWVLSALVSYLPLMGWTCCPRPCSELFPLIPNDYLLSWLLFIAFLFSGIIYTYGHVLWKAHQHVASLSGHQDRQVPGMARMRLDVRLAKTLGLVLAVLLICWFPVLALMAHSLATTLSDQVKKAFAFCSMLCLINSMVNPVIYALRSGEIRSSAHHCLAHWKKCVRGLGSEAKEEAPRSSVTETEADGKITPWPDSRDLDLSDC

Turning to `CCCCCOc1c(OC)ccc2cc(C(=O)Nc3ccccc3N)c(O)nc12`, the figures for the Activity in assay [1] and in assay [2] were 87% and 82%, respectively. On Cannabinoid receptor 2 [3], this compound came in with an Imax of 82%.

`CCCCCOc1c(OC)ccc2cc(C(=O)NCCc3c[nH]c4ccccc34)c(O)nc12`: the Activity stood at 94% in assay [1] and 72% in assay [2]. In addition, the Imax at Cannabinoid receptor 2 [3] stood at 79%. Further, the pIC50 at Cannabinoid receptor 2 [4] is 7.60.

`CCCCCOc1c(OC)ccc2cc(NC(=O)Cc3ccc4c(c3)OCO4)c(O)nc12`: the values for the Activity in assay [1] and in assay [2] were 93% and 75%, respectively. The same compound yielded an Imax at Cannabinoid receptor 2 [3] of 60%.

For the compound `CCCCCOc1c(OC)ccc2cc(NC(=O)Cc3ccc4c(c3)OCO4)c(=O)[nH]c12`, the pIC50 on Cannabinoid receptor 2 [4] was 7.70.

Turning to `CCCCCOc1c(OC)ccc2cc(C(=O)NCc3ccc(O)c(O)c3)c(O)nc12`, the values for the Activity in assay [1] and in assay [2] were 93% and 85%, respectively. The same compound yielded an Imax at Cannabinoid receptor 2 [3] of 124%.

For `CCCCCOc1c(OC)ccc2cc(C(=O)NCCc3ccccc3)c(=O)[nH]c12`, the Activity was determined as 87% in assay [1] and 61% in assay [2]. Besides, the Imax on Cannabinoid receptor 2 [3] is 76%. The pIC50 on Cannabinoid receptor 2 [4] is 9.20.

Take `CCCCCOc1c(OC)ccc2cc(C(=O)Nc3ccccc3N)c(=O)[nH]c12`: the negative-log IC50 (pIC50) at Cannabinoid receptor 2 [4] was 7.90.

Consider `CCCCCOc1c(OC)ccc2cc(C(=O)NCCc3ccc(Cl)cc3)c(=O)[nH]c12`, for which the Activity in assay [1] amounted to 95%; in assay [2] it was 64%. Also, the Imax on Cannabinoid receptor 2 [3] was 104%. Moreover, at Cannabinoid receptor 2 [4], the pIC50 was 8.30.

As for `CCCCCOc1c(OC)ccc2cc(C(=O)NCCc3ccc([N+](=O)[O-])cc3)c(O)nc12`, the Activity in assay [1] amounted to 87%; in assay [2], 65%. Also, at Cannabinoid receptor 2 [3], the Imax is 61%.

Regarding `CCCCCOc1c(OC)ccc2cc(C(=O)NCc3ccc4c(c3)OCO4)c(=O)[nH]c12`, the Activity in assay [1] came to 94%; in assay [2], 78%. For the same compound, the Imax on Cannabinoid receptor 2 [3] came to 80%.

For the compound `CCCCCOc1c(OC)ccc2cc(C(=O)NCCCc3ccccc3)c(=O)[nH]c12`, the results for the Activity in assay [1] and in assay [2] were 98% and 59%, respectively. On Cannabinoid receptor 2 [3], this compound registered an Imax of 82%. For the same compound, the negative logarithm of the IC50 (pIC50) on Cannabinoid receptor 2 [4] is 9.10.

For the compound `CCCCCOc1c(OC)ccc2cc(C(=O)NCCc3ccc(O)cc3)c(O)nc12`, the Activity in assay [1] was 92%; in assay [2], 68%. Besides, the Imax at Cannabinoid receptor 2 [3] came out at 90%.

On Cannabinoid receptor 2 [4], `CCCCCOc1c(OC)ccc2cc(C(=O)NCCc3ccc(N)cc3)c(=O)[nH]c12` had a pIC50 of 8.50.

As to `CCCCCOc1c(OC)ccc2cc(C(=O)NCCc3ccc(O)c(O)c3)c(O)nc12`, the Activity in assay [1] was determined as 93%; in assay [2], 63%. The compound also gave an Imax on Cannabinoid receptor 2 [3] of 93%. This compound also showed a pIC50 at Cannabinoid receptor 2 [4] of 6.40.

For the compound `Cc1ccc(Cn2nc(C(=O)NC3C4(C)CCC(C4)C3(C)C)cc2-c2ccc(Cl)c(C)c2)cc1` (centres undefined), the Activity came to 77% in assay [1] and 53% in assay [2]. On Cannabinoid receptor 2 [3], the Imax was 100%.

Compound `CCCCCOc1c(OC)ccc2cc(C(=O)NCCc3ccc(O)cc3)c(=O)[nH]c12` had a pIC50 on Cannabinoid receptor 2 [4] of 8.00.

As to `CCCCCOc1c(OC)ccc2cc(C(=O)NCc3ccccc3)c(O)nc12`, the Activity in assay [1] was 94%; in assay [2], 79%. Moreover, the Imax on Cannabinoid receptor 2 [3] came out at 75%. The pIC50 on Cannabinoid receptor 2 [4] is 7.20.

In the case of `CCCCCOc1c(OC)ccc2cc(C(=O)NCCc3ccc([N+](=O)[O-])cc3)c(=O)[nH]c12`, the pIC50 at Cannabinoid receptor 2 [4] is 7.00.

As for `CCCCCOc1c(OC)ccc2cc(C(=O)NCCc3ccc(N)cc3)c(O)nc12`, the Activity in assay [1] came out at 91%; in assay [2], 74%. On Cannabinoid receptor 2 [3], this compound yielded an Imax of 97%.

Compound `CCCCCOc1c(OC)ccc2cc(C(=O)NCc3ccc(O)c(O)c3)c(=O)[nH]c12` gave a negative-log IC50 (pIC50) on Cannabinoid receptor 2 [4] of 5.40.
